Test results: ChEMBL document CHEMBL3044834, “Novel protoporphyrinogen oxidase inhibitors: 3H-pyrazolo[3,4-d][1,2,3]triazin-4-one derivatives” (J Agric Food Chem, 2008)

Experiments:
Assay type in all cases: functional
[1] = tested on: Brassica rapa subsp. oleifera; assay: Herbicidal activity against Brassica rapa subsp. oleifera assessed as inhibition of fresh weed plant weight at 375 g/ha using pre-emergence treatment protocol
[2] = tested on: Brassica rapa subsp. oleifera; assay: Herbicidal activity against Brassica rapa subsp. oleifera assessed as inhibition of fresh weed plant weight at 187.5 g/ha using pre-emergence treatment protocol
Echinochloa crus-galli [3] = assay: Herbicidal activity against Echinochloa crus-galli (barnyard grass) assessed as inhibition of fresh weed plant weight at 93.75 g/ha using post-emergence treatment protocol
Outline: (§1)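 Test compounds made up as emulsions by dissolving in 100 µL N,N-dimethylformamide, then adding a little Tween 20 and water. For post-emergence, weed seedlings at one leaf and one stem were sprayed at the same rates as the pre-emergence test. Fresh weight was recorded 15 days after treatment and expressed as percent inhibition versus controls. All treatments were run in triplicate.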

[4] = tested on: Brassica rapa subsp. oleifera; assay: Herbicidal activity against Brassica rapa subsp. oleifera assessed as inhibition of fresh weed plant weight at 45 g/ha using pre-emergence treatment protocol
Echinochloa crus-galli [5] = assay: Herbicidal activity against Echinochloa crus-galli (barnyard grass) assessed as inhibition of fresh weed plant weight at 750 g/ha using pre-emergence treatment protocol
Echinochloa crus-galli [6] = assay: Herbicidal activity against Echinochloa crus-galli (barnyard grass) assessed as inhibition of fresh weed plant weight at 750 g/ha using post-emergence treatment protocol; outline: as §1
Amaranthus retroflexus [7] = assay: Herbicidal activity against Amaranthus retroflexus assessed as inhibition of fresh weed plant weight at 93.75 g/ha using post-emergence treatment protocol; outline: as §1
[8] = tested on: Brassica rapa subsp. oleifera; assay: Herbicidal activity against Brassica rapa subsp. oleifera assessed as inhibition of fresh weed plant weight at 1500 g/ha using post-emergence treatment protocol; outline: as §1
Echinochloa crus-galli [9] = assay: Herbicidal activity against Echinochloa crus-galli (barnyard grass) assessed as inhibition of fresh weed plant weight at 187.5 g/ha using post-emergence treatment protocol; outline: as §1
Digitaria sanguinalis [10] = assay: Herbicidal activity against Digitaria sanguinalis (hairy crabgrass) assessed as inhibition of fresh weed plant weight at 750 g/ha using post-emergence treatment protocol; outline: as §1
Digitaria sanguinalis [11] = assay: Herbicidal activity against Digitaria sanguinalis (hairy crabgrass) assessed as inhibition of fresh weed plant weight at 187.5 g/ha using pre-emergence treatment protocol
Amaranthus retroflexus [12] = assay: Herbicidal activity against Amaranthus retroflexus assessed as inhibition of fresh weed plant weight at 375 g/ha using pre-emergence treatment protocol
Amaranthus retroflexus [13] = assay: Herbicidal activity against Amaranthus retroflexus assessed as inhibition of fresh weed plant weight at 1500 g/ha using post-emergence treatment protocol; outline: as §1
[14] = tested on: Brassica rapa subsp. oleifera; assay: Herbicidal activity against Brassica rapa subsp. oleifera assessed as inhibition of fresh weed plant weight at 375 g/ha using post-emergence treatment protocol; outline: as §1
Amaranthus retroflexus [15] = assay: Herbicidal activity against Amaranthus retroflexus assessed as inhibition of fresh weed plant weight at 187.5 g/ha using pre-emergence treatment protocol
Echinochloa crus-galli [16] = assay: Herbicidal activity against Echinochloa crus-galli (barnyard grass) assessed as inhibition of fresh weed plant weight at 375 g/ha using post-emergence treatment protocol; outline: as §1
Echinochloa crus-galli [17] = assay: Herbicidal activity against Echinochloa crus-galli (barnyard grass) assessed as inhibition of fresh weed plant weight at 1500 g/ha using pre-emergence treatment protocol
Echinochloa crus-galli [18] = assay: Herbicidal activity against Echinochloa crus-galli (barnyard grass) assessed as inhibition of fresh weed plant weight at 375 g/ha using pre-emergence treatment protocol; outline: as §1
Echinochloa crus-galli [19] = assay: Herbicidal activity against Echinochloa crus-galli (barnyard grass) assessed as inhibition of fresh weed plant weight at 93.75 g/ha using pre-emergence treatment protocol
[20] = tested on: Brassica rapa subsp. oleifera; assay: Herbicidal activity against Brassica rapa subsp. oleifera assessed as inhibition of fresh weed plant weight at 187.5 g/ha using post-emergence treatment protocol; outline: as §1
Amaranthus retroflexus [21] = assay: Herbicidal activity against Amaranthus retroflexus assessed as inhibition of fresh weed plant weight at 375 g/ha using post-emergence treatment protocol; outline: as §1
Echinochloa crus-galli [22] = assay: Herbicidal activity against Echinochloa crus-galli (barnyard grass) assessed as inhibition of fresh weed plant weight at 1500 g/ha using post-emergence treatment protocol; outline: as §1
[23] = tested on: Brassica rapa subsp. oleifera; assay: Herbicidal activity against Brassica rapa subsp. oleifera assessed as inhibition of fresh weed plant weight at 93.75 g/ha using post-emergence treatment protocol; outline: as §1
Amaranthus retroflexus [24] = assay: Herbicidal activity against Amaranthus retroflexus assessed as inhibition of fresh weed plant weight at 750 g/ha using post-emergence treatment protocol; outline: as §1
Amaranthus retroflexus [25] = assay: Herbicidal activity against Amaranthus retroflexus assessed as inhibition of fresh weed plant weight at 187.5 g/ha using post-emergence treatment protocol; outline: as §1
Digitaria sanguinalis [26] = assay: Herbicidal activity against Digitaria sanguinalis (hairy crabgrass) assessed as inhibition of fresh weed plant weight at 187.5 g/ha using post-emergence treatment protocol; outline: as §1
Digitaria sanguinalis [27] = assay: Herbicidal activity against Digitaria sanguinalis (hairy crabgrass) assessed as inhibition of fresh weed plant weight at 93.75 g/ha using post-emergence treatment protocol; outline: as §1
Echinochloa crus-galli [28] = assay: Herbicidal activity against Echinochloa crus-galli (barnyard grass) assessed as inhibition of fresh weed plant weight at 187.5 g/ha using pre-emergence treatment protocol; outline: as §1
[29] = tested on: Brassica rapa subsp. oleifera; assay: Herbicidal activity against Brassica rapa subsp. oleifera assessed as inhibition of fresh weed plant weight at 1500 g/ha using pre-emergence treatment protocol
[30] = tested on: Brassica rapa subsp. oleifera; assay: Herbicidal activity against Brassica rapa subsp. oleifera assessed as inhibition of fresh weed plant weight at 750 g/ha using pre-emergence treatment protocol
Amaranthus retroflexus [31] = assay: Herbicidal activity against Amaranthus retroflexus assessed as inhibition of fresh weed plant weight at 1500 g/ha using pre-emergence treatment protocol
Digitaria sanguinalis [32] = assay: Herbicidal activity against Digitaria sanguinalis (hairy crabgrass) assessed as inhibition of fresh weed plant weight at 375 g/ha using pre-emergence treatment protocol
Digitaria sanguinalis [33] = assay: Herbicidal activity against Digitaria sanguinalis (hairy crabgrass) assessed as inhibition of fresh weed plant weight at 1500 g/ha using post-emergence treatment protocol; outline: as §1
Digitaria sanguinalis [34] = assay: Herbicidal activity against Digitaria sanguinalis (hairy crabgrass) assessed as inhibition of fresh weed plant weight at 1500 g/ha using pre-emergence treatment protocol
Echinochloa crus-galli [35] = assay: Herbicidal activity against Echinochloa crus-galli (barnyard grass) assessed as inhibition of fresh weed plant weight at 22.5 g/ha using pre-emergence treatment protocol; outline: as §1
Amaranthus retroflexus [36] = assay: Herbicidal activity against Amaranthus retroflexus assessed as inhibition of fresh weed plant weight at 750 g/ha using pre-emergence treatment protocol; outline: as §1
Amaranthus retroflexus [37] = assay: Herbicidal activity against Amaranthus retroflexus assessed as inhibition of fresh weed plant weight at 45 g/ha using pre-emergence treatment protocol
Echinochloa crus-galli [38] = assay: Herbicidal activity against Echinochloa crus-galli (barnyard grass) assessed as inhibition of fresh weed plant weight at 45 g/ha using pre-emergence treatment protocol
[39] = tested on: Brassica rapa subsp. oleifera; assay: Herbicidal activity against Brassica rapa subsp. oleifera assessed as inhibition of fresh weed plant weight at 750 g/ha using post-emergence treatment protocol; outline: as §1
[40] = tested on: Brassica rapa subsp. oleifera; assay: Herbicidal activity against Brassica rapa subsp. oleifera assessed as inhibition of fresh weed plant weight at 22.5 g/ha using pre-emergence treatment protocol
Digitaria sanguinalis [41] = assay: Herbicidal activity against Digitaria sanguinalis (hairy crabgrass) assessed as inhibition of fresh weed plant weight at 750 g/ha using pre-emergence treatment protocol
Digitaria sanguinalis [42] = assay: Herbicidal activity against Digitaria sanguinalis (hairy crabgrass) assessed as inhibition of fresh weed plant weight at 45 g/ha using pre-emergence treatment protocol
Amaranthus retroflexus [43] = assay: Herbicidal activity against Amaranthus retroflexus assessed as inhibition of fresh weed plant weight at 22.5 g/ha using pre-emergence treatment protocol
Digitaria sanguinalis [44] = assay: Herbicidal activity against Digitaria sanguinalis (hairy crabgrass) assessed as inhibition of fresh weed plant weight at 22.5 g/ha using pre-emergence treatment protocol
Digitaria sanguinalis [45] = assay: Herbicidal activity against Digitaria sanguinalis (hairy crabgrass) assessed as inhibition of fresh weed plant weight at 93.75 g/ha using pre-emergence treatment protocol
Amaranthus retroflexus [46] = assay: Herbicidal activity against Amaranthus retroflexus assessed as inhibition of fresh weed plant weight at 93.75 g/ha using pre-emergence treatment protocol
Digitaria sanguinalis [47] = assay: Herbicidal activity against Digitaria sanguinalis (hairy crabgrass) assessed as inhibition of fresh weed plant weight at 375 g/ha using post-emergence treatment protocol; outline: as §1
[48] = tested on: Brassica rapa subsp. oleifera; assay: Herbicidal activity against Brassica rapa subsp. oleifera assessed as inhibition of fresh weed plant weight at 93.75 g/ha using pre-emergence treatment protocol

## C#CCN1C(=O)COc2cc(F)c(-n3nnc4c(cnn4CC=C)c3=O)cc21
[1]
  inhibition at 375 g/ha: 100%
[2]
  inhibition at 187.5 g/ha: 100%
Echinochloa crus-galli [3]
  inhibition at 93.75 g/ha: 7%
[4]
  inhibition at 45 g/ha: 66.7%
Echinochloa crus-galli [5]
  inhibition at 750 g/ha: 98.9%
Echinochloa crus-galli [6]
  inhibition at 750 g/ha: 51.6%
Amaranthus retroflexus [7]
  inhibition at 93.75 g/ha: 0%
[8]
  inhibition at 1500 g/ha: 100%
Echinochloa crus-galli [9]
  inhibition at 187.5 g/ha: 27.8%
Digitaria sanguinalis [10]
  inhibition at 750 g/ha: 16.7%
Digitaria sanguinalis [11]
  inhibition at 187.5 g/ha: 77.6%
Amaranthus retroflexus [12]
  inhibition at 375 g/ha: 100%
Amaranthus retroflexus [13]
  inhibition at 1500 g/ha: 100%
[14]
  inhibition at 375 g/ha: 100%
Amaranthus retroflexus [15]
  inhibition at 187.5 g/ha: 100%
Echinochloa crus-galli [16]
  inhibition at 375 g/ha: 43.5%
Echinochloa crus-galli [17]
  inhibition at 1500 g/ha: 100%
Echinochloa crus-galli [18]
  inhibition at 375 g/ha: 97.3%
Echinochloa crus-galli [19]
  inhibition at 93.75 g/ha: 53.4%
[20]
  inhibition at 187.5 g/ha: 72.9%
Amaranthus retroflexus [21]
  inhibition at 375 g/ha: 83.5%
Echinochloa crus-galli [22]
  inhibition at 1500 g/ha: 85.2%
[23]
  inhibition at 93.75 g/ha: 18.5%
Amaranthus retroflexus [24]
  inhibition at 750 g/ha: 100%
Amaranthus retroflexus [25]
  inhibition at 187.5 g/ha: 5.8%
Digitaria sanguinalis [26]
  inhibition at 187.5 g/ha: 0%
Digitaria sanguinalis [27]
  inhibition at 93.75 g/ha: 0%
Echinochloa crus-galli [28]
  inhibition at 187.5 g/ha: 63.7%
[29]
  inhibition at 1500 g/ha: 100%
[30]
  inhibition at 750 g/ha: 100%
Amaranthus retroflexus [31]
  inhibition at 1500 g/ha: 100%
Digitaria sanguinalis [32]
  inhibition at 375 g/ha: 100%
Digitaria sanguinalis [33]
  inhibition at 1500 g/ha: 32.1%
Digitaria sanguinalis [34]
  inhibition at 1500 g/ha: 100%
Echinochloa crus-galli [35]
  inhibition at 22.5 g/ha: 25.1%
Amaranthus retroflexus [36]
  inhibition at 750 g/ha: 100%
Amaranthus retroflexus [37]
  inhibition at 45 g/ha: 86.2%
Echinochloa crus-galli [38]
  inhibition at 45 g/ha: 34%
[39]
  inhibition at 750 g/ha: 100%
[40]
  inhibition at 22.5 g/ha: 22.3%
Digitaria sanguinalis [41]
  inhibition at 750 g/ha: 100%
Digitaria sanguinalis [42]
  inhibition at 45 g/ha: 2.4%
Amaranthus retroflexus [43]
  inhibition at 22.5 g/ha: 76.6%
Digitaria sanguinalis [44]
  inhibition at 22.5 g/ha: 0%
Digitaria sanguinalis [45]
  inhibition at 93.75 g/ha: 44.9%
Amaranthus retroflexus [46]
  inhibition at 93.75 g/ha: 100%
Digitaria sanguinalis [47]
  inhibition at 375 g/ha: 4.2%
[48]
  inhibition at 93.75 g/ha: 100%
